# Assay results taken from ChEMBL document CHEMBL1126298, “New triazine derivatives as potent modulators of multidrug resistance” (1992).
# Key:
# DC3F/AD [1] = assay: Percent of cell viability remaining after incubating with a 10 uM concentration; type: functional, Cricetulus griseus
# Method in brief: (§1)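 Cells were grown with modulator alone for 4 days under the same conditions as the chemosensitivity assay, and read by MTT. Viability = (absorbance with modulator/absorbance of control cells) × 100. "tox" marks viability below 25%.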
# DC3F/AD [2] = assay: Increase in adriamycin uptake in modulator-treated cells relative to untreated cells at a concentration of 10 uM; type: functional, Cricetulus griseus
# Method in brief: (§2)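 DC-3F/AD or KB-A1 cells (5 × 10⁶/mL) were incubated at 37 °C for 5 h with 50 μM adriamycin plus modulator (2.5–10 μM range). ADR fluorescence of 10 000 cells was read by flow cytometry at 4 °C with 488 nm argon-laser excitation. The value is the increase in mean fluorescence of treated cells over untreated cells.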
# KB [3] = assay: Percent of cell viability remaining after incubating the cells with the modulator alone; type: functional, Homo sapiens; set-up: concentration or dose not given beside the values; method in brief: as §1
# KB [4] = assay: In vitro activity in KB-A1 cell line activity expressed as fold reversion (Ratio of IC50(adriamycin alone) / IC50(adriamycin + modulator) at a concentration of 5 uM; type: functional, Homo sapiens
# Method in brief: (§3)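 Human epidermoid KB-A1 cells (Pgp-overexpressing) were grown in RPMI 1640 with 10% FCS and 10 mM HEPES (pH 7.4). They were exposed for 4 days to adriamycin (nine graded concentrations, in triplicate) with or without 5 μM modulator. IC50 was read by the MTT assay. Fold reversion = IC50(ADR alone)/IC50(ADR + modulator).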
# P388 [5] = assay: Antitumor activity of vincristine against P388 leukemia cell line in mice at a dose of 50 mg/kg.; type: functional, Mus musculus
# Cricetinae gen. sp. [6] = assay: Compound was evaluated for in vitro activity in DC-3F/AD cell line(Ratio of IC50(actinomycin D alone) / IC50(actinomycin D + modulator) at a concentration of 5 uM
# P388 [7] = assay: Antitumor activity of vincristine against P388 leukemia cell line in mice at a dose of 100 mg/kg.; type: functional, Mus musculus
# DC3F/AD [8] = assay: (§4) Increase in adriamycin uptake in modulator-treated cells relative to untreated cells at a concentration of 5 uM; type: functional, Cricetulus griseus; method in brief: as §2
# KB [9] = assay: Increase in adriamycin uptake in modulator-treated cells relative to untreated KB-A1 cells at a concentration of 5 uM; type: functional, Homo sapiens; method in brief: as §2
# DC3F/AD [10] = assay: In vitro activity in DC-3F/AD cell line Ratio of IC50(actinomycin D alone) / IC50(actinomycin D + modulator) at a concentration of 10 uM
# DC3F/AD [11] = assay: Percent of cell viability remaining after incubating the cells with the modulator alone a concentration of 5 uM; type: functional, Cricetulus griseus; method in brief: as §1
# KB [12] = assay: Compound was evaluated for the in vitro activity in KB-A1 cell line. Activity expressed as fold reversion (Ratio of IC50(adriamycin alone) / IC50(adriamycin + modulator) at a concentration of 5 uM; type: functional, Homo sapiens; method in brief: as §3
# Cricetinae gen. sp. [13] = assay: (§5) Percent of cell viability remaining after incubating the cells with the modulator alone at a concentration of 10 uM; type: functional, Cricetulus griseus; method in brief: as §1
# DC3F/AD [14] = assay: In vitro activity in DC-3F/AD cell line(Ratio of IC50(actinomycin D alone) / IC50(actinomycin D + modulator) at a concentration of 5 uM
# P388/VCR [15] = assay: Antitumor activity of vincristine against P388/VCR leukemia in mice at a dose of 100 mg/kg; type: functional, Mus musculus
# P388/VCR [16] = assay: Antitumor activity of vincristine against P388/VCR leukemia in mice at a dose of 50 mg/kg; type: functional, Mus musculus
# P388 [17] = assay: Antitumor activity of vincristine against P388 leukemia cell line in mice at a dose of 50 mg/kg; type: functional, Mus musculus
# DC3F/AD [18] = assay: Compound was evaluated for in vitro activity in DC-3F/AD cell line (Ratio of IC50(actinomycin D alone) / IC50(actinomycin D + modulator) at a concentration of 5 uM
# DC3F/AD [19] = assay: Percent of cell viability remaining after incubating the cells with the modulator alone at a concentration of 5 uM; type: functional, Cricetulus griseus; method in brief: as §1
# DC3F/AD [20] = assay: as §5; type: functional, Cricetulus griseus; method in brief: as §1
# P388 [21] = assay: Antitumor activity of vincristine against P388 leukemia cell line in mice at a dose of 100 mg/kg; type: functional, Mus musculus
# P388/VCR [22] = assay: Antitumor activity of vincristine against P388/VCR leukemia in mice at a dose of 100 mg/kg.; type: functional, Mus musculus
# P388/VCR [23] = assay: Antitumor activity of vincristine against P388/VCR leukemia in mice at a dose of 50 mg/kg.; type: functional, Mus musculus
# KB [24] = assay: as §4; type: functional, Homo sapiens; method in brief: as §2
Compound,Viability (DC3F/AD [1]),Increase (DC3F/AD [2]),Viability (KB [3]),Fold reversion (KB [4]),T/C (P388 [5]),T/C (P388 [7]),Increase (DC3F/AD [8]),Increase (KB [9]),Fold reversion (DC3F/AD [10]),Viability (DC3F/AD [11]),Fold reversion (KB [12]),Fold reversion (DC3F/AD [14]),also measured
C=CCNc1nc(NCC)nc(N2CCC(NCC3c4ccccc4COc4ccccc43)CC2)n1 (stereo not given),86%,21.8,101%,229,196%,180%,18,38.8,2630,76%,–,–,Fold reversion (Cricetinae gen. sp. [6]): 1327
C=CCNc1nc(NCC=C)nc(N2CCN(CC3c4ccccc4CCc4ccccc43)CC2)n1,–,24.5,121%,–,–,–,17.6,29.7,1832,84%,63,464,Viability (Cricetinae gen. sp. [13]): 70%
C=CCNc1nc(NCC=C)nc(N2CCC(NCC(c3ccc(F)cc3)c3ccc(F)cc3)CC2)n1,62%,35.6,75%,168,–,157%,26.1,56.5,2564,78%,–,–,T/C (P388/VCR [15]): 185%; T/C (P388/VCR [16]): 176%; T/C (P388 [17]): 168%; Fold reversion (DC3F/AD [18]): 918
C=CCNc1nc(NCC=C)nc(N2CCC(NC(c3ccccc3)c3ccccc3)CC2)n1,61%,40,–,–,–,–,25.9,–,1828,–,–,905,Viability (DC3F/AD [19]): 75%
COc1ccc(CCN(C)CCCC(C#N)(c2ccc(OC)c(OC)c2)C(C)C)cc1OC (stereo not given),39%,7.5,75%,–,–,–,2.6,13.4,34,43%,26,–,Fold reversion (DC3F/AD [18]): 3
C=CCNc1nc(NCC=C)nc(N2CCC(NCC3c4ccccc4N(C)S(=O)(=O)c4cc(Cl)ccc43)CC2)n1 (stereo not given),–,24.1,92%,147,177%,173%,22.8,39.8,9570,91%,–,2804,Of viability (DC3F/AD [20]): 77%
C=CCNc1nc(NCC=C)nc(N2CCC(NCC3c4ccccc4COc4ccccc43)CC2)n1 (stereo not given),78%,25.3,106%,–,–,–,25.5,53.7,5344,82%,274,1932,T/C (P388 [21]): 191%; T/C (P388 [17]): 196%
C=CCNc1nc(NCCC)nc(N2CCC(NCC(c3ccccc3)c3ccccc3)CC2)n1,66%,34.2,93%,236,176%,177%,26,51.5,2356,77%,–,965,T/C (P388/VCR [22]): 163%; T/C (P388/VCR [23]): 167%
C=CCNc1nc(NCC=C)nc(N2CCN(C(c3ccc(F)cc3)c3ccc(F)cc3)CC2)n1.CS(=O)(=O)O,63%,17.9,–,–,–,–,7.3,–,235,–,–,112,Viability (DC3F/AD [19]): 65%
C=CCNc1nc(NCCC)nc(N2CCC(NCC3c4ccccc4CCc4ccccc43)CC2)n1,42%,24.9,55%,221,179%,176%,27.3,–,4455,85%,–,2753,Increase (KB [24]): 51.3
